This passage reports MIC and IC50 results from ChEMBL document CHEMBL1157014, “Synthesis, characterization and biological evaluation of some thiourea derivatives bearing benzothiazole moiety as potential antimicrobial and anticancer agents” (Eur J Med Chem, 2010).

pIC50: −log10 of the molar value. In brackets after ≈: the same amount, converted by molar mass.

Experiment [1] concerns Pichia kudriavzevii. Put plainly: Antifungal activity against Candida krusei ATCC 6268 after 48 hrs by browth microdilution assay. The class given is functional. The procedure, abridged:
(§1)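 Yeast colonies suspended in 0.9% saline and adjusted to McFarland 0.5, then tested by CLSI broth microdilution. Compounds in DMSO, diluted with distilled water to 3.125–100 µg/ml, with DMSO as negative control and nystatin as reference. Incubation at 37 °C, read after 48 h. MIC is the lowest concentration with no visible growth.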
In general terms: In broth dilution the organism is exposed to a series of concentrations in liquid medium.

For experiment [2], the system named is Candida albicans. Kind of experiment: Antifungal activity against Candida albicans ATCC 90028 after 48 hrs by browth microdilution assay. The class given is functional. The procedure, abridged: as §1
In experiment [3] the test system is Staphylococcus epidermidis. Kind of experiment: Antibacterial activity against Staphylococcus epidermidis ATCC 12228 after 24 hrs by browth microdilution assay. The class given is functional. Conditions: ATCC 12228, 24 h. The procedure, abridged:
(§2)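 Broth microdilution per CLSI. Colonies suspended in 0.9% saline and adjusted to McFarland 0.5. Compounds dissolved in DMSO, diluted with distilled water to 100, 50, 25, 12.5, 6.25 and 3.125 µg/ml, with DMSO as negative control. Gentamycin (Gram-negative) and amikacin (Gram-positive) served as reference drugs. Incubation at 37 °C for 24 h. MIC taken as the lowest concentration preventing visible growth.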

The subject of experiment [4] is Candida tropicalis. Put plainly: Antifungal activity against Candida tropicalis ATCC 20336 after 48 hrs by browth microdilution assay. Format: functional. Summed up: as §1
Experiment [5] has as its system Staphylococcus aureus. Kind of experiment: Antibacterial activity against Staphylococcus aureus ATCC 29213 after 24 hrs by browth microdilution assay. Conditions: ATCC 29213, 24 h. Format: functional. The procedure, abridged:
as §2

Experiment [6] relates to Nakaseomyces glabratus. Kind of experiment: Antifungal activity against Candida glabrata ATCC 32554 after 48 hrs by browth microdilution assay. Format: functional. The procedure, abridged: as §1
Experiment [7] deals with Enterococcus faecalis. Kind of experiment: Antibacterial activity against Enterococcus faecalis ATCC 29212 after 24 hrs by browth microdilution assay. Conditions: ATCC 29212, 24 h. Format: functional. Summed up: as §2
Experiment [8] deals with MCF7. Kind of experiment: Cytotoxicity against human MCF7 after 24 hrs by MTT assay. The class given is functional, cell-based. Conditions: MCF7, 24 h. The procedure, abridged: (§3)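 Cells grown in MEM with 10% FBS and 1% glutamine at 5% CO2, seeded at 1.0×10^4 cells. Exposed to compounds at 1–100 µM in medium containing 0.1% DMSO for 24 h at 37 °C. MTT (1 mg/ml) added for 5 h at 37 °C, then DMSO added and absorbance read at 540 nm. Run in triplicate; IC50 determined.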
(In general: Tetrazolium dyes change colour on reduction, which living cells bring about.)

The test system of experiment [9] is HeLa. Kind of experiment: Cytotoxicity against human HeLa after 24 hrs by MTT assay. The class given is functional, cell-based. Summed up: as §3
The subject of experiment [10] is Staphylococcus aureus (ATCC 25923). Kind of experiment: Antibacterial activity against Staphylococcus aureus ATCC 25923 after 24 hrs by browth microdilution assay. To be noted: ATCC 25923, 24 h.
The test system of experiment [11] is Proteus vulgaris. Put plainly: Antibacterial activity against Proteus vulgaris ATCC 13315 after 24 hrs by browth microdilution assay. Format: functional. Conditions: ATCC 13315, 24 h. The procedure, abridged: as §2
In experiment [12] the test system is Escherichia coli. Put plainly: microbe, parasite or virus in culture. Conditions: ATCC 25922, 24 h.
In experiment [13] the test system is Enterobacter cloacae. Kind of experiment: Antibacterial activity against Enterobacter cloacae ATCC 13047 after 24 hrs by browth microdilution assay. Format: functional. To be noted: ATCC 13047, 24 h. Summed up:
as §2

The subject of experiment [14] is Pseudomonas aeruginosa. Kind of experiment: Antibacterial activity against Pseudomonas aeruginosa ATCC 27853 after 24 hrs by browth microdilution assay. Conditions: ATCC 27853, 24 h. The class given is functional. Summed up: as §2

By pIC50 is commonly meant the negative decadic logarithm of the IC50, by convention in mol/L. Consider `CCCC(=O)NC(=S)Nc1nc2cc(N)ccc2s1`, for which the MIC is 50 µg/mL (≈ 170 µM) in experiment [1] (ATCC 6268, 48 h); 20 µg/mL (≈ 67.9 µM) in experiment [2] (ATCC 90028, 48 h); 50 µg/mL (≈ 170 µM) in [3]; 50 µg/mL (≈ 170 µM) in [4] (ATCC 20336, 48 h); 50 µg/mL (≈ 170 µM) in experiment [5]; 50 µg/mL (≈ 170 µM) in experiment [6] (ATCC 32554, 48 h). Moreover, the MIC in experiment [7] amounted to 50 µg/mL (≈ 170 µM). Moreover, in [8], the pIC50 is 4.35.
On to `O=C(NC(=S)Nc1nc2cc([N+](=O)[O-])ccc2s1)c1ccc([N+](=O)[O-])cc1`, for which the pIC50 is 4.16 in experiment [9] and 4.45 in [8]. For the same compound, the MIC is 25 µg/mL (≈ 62 µM) in experiment [1] (ATCC 6268, 48 h); 25 µg/mL (≈ 62 µM) in experiment [2] (ATCC 90028, 48 h); 25 µg/mL (≈ 62 µM) in [3]; 25 µg/mL (≈ 62 µM) in experiment [4] (ATCC 20336, 48 h); 50 µg/mL (≈ 124 µM) in experiment [10]; 50 µg/mL (≈ 124 µM) in [5]. Also, the MIC in [11] came to 25 µg/mL (≈ 62 µM); in experiment [12], 50 µg/mL (≈ 124 µM); in [13] it was 25 µg/mL (≈ 62 µM); in experiment [14] it was 50 µg/mL (≈ 124 µM); in [6] (ATCC 32554, 48 h), 25 µg/mL (≈ 62 µM); in experiment [7], 50 µg/mL (≈ 124 µM).
For the compound NYSTATIN, the MIC in [1] stood at 0.5 µg/mL; in [2], 1 µg/mL; in [4], 4 µg/mL; in [6], 2 µg/mL.
`NCC[C@H](O)C(=O)N[C@@H]1C[C@H](N)[C@@H](O[C@H]2O[C@H](CN)[C@@H](O)[C@H](O)[C@H]2O)[C@H](O)[C@H]1O[C@H]1O[C@H](CO)[C@@H](O)[C@H](N)[C@H]1O` [AMIKACIN]: the MIC came to 0.5 µg/mL (≈ 0.854 µM) in experiment [3], 2 µg/mL (≈ 3.42 µM) in experiment [10], 2 µg/mL (≈ 3.42 µM) in experiment [5] and 4 µg/mL (≈ 6.83 µM) in experiment [7].
Turning to `O=C(NC(=S)Nc1nc2ccccc2s1)c1cccs1`, the pIC50 in experiment [9] was 4.17; in experiment [8], 4.49. Besides, the MIC was found to be 25 µg/mL (≈ 78.3 µM) in [1] (ATCC 6268, 48 h); 50 µg/mL (≈ 157 µM) in experiment [2] (ATCC 90028, 48 h); 50 µg/mL (≈ 157 µM) in [3]; 50 µg/mL (≈ 157 µM) in [4] (ATCC 20336, 48 h); 50 µg/mL (≈ 157 µM) in experiment [10]; 50 µg/mL (≈ 157 µM) in [5]. In addition, the MIC in [11] worked out at 50 µg/mL (≈ 157 µM); in [12], 25 µg/mL (≈ 78.3 µM); in experiment [13], 50 µg/mL (≈ 157 µM); in experiment [14], 50 µg/mL (≈ 157 µM); in [6] (ATCC 32554, 48 h), 25 µg/mL (≈ 78.3 µM); in experiment [7] it was 50 µg/mL (≈ 157 µM).
In the case of `O=C(NC(=S)Nc1nc2ccccc2s1)N1CCOCC1`, the pIC50 in experiment [9] is 4.29; in experiment [8] it was 4.53. Moreover, the MIC in experiment [1] (ATCC 6268, 48 h) was 25 µg/mL (≈ 77.5 µM); in [2] (ATCC 90028, 48 h), 25 µg/mL (≈ 77.5 µM); in experiment [3], 25 µg/mL (≈ 77.5 µM); in experiment [4] (ATCC 20336, 48 h) it was 25 µg/mL (≈ 77.5 µM); in [10], 50 µg/mL (≈ 155 µM); in [5], 50 µg/mL (≈ 155 µM). The MIC in experiment [11] was 25 µg/mL (≈ 77.5 µM); in experiment [12], 25 µg/mL (≈ 77.5 µM); in [13], 25 µg/mL (≈ 77.5 µM); in experiment [14], 50 µg/mL (≈ 155 µM); in experiment [6] (ATCC 32554, 48 h), 25 µg/mL (≈ 77.5 µM); in experiment [7] it was 50 µg/mL (≈ 155 µM).
As for `O=C(NC(=S)Nc1nc2cc([N+](=O)[O-])ccc2s1)c1cccs1`, the pIC50 in experiment [9] is 4.14; in experiment [8], 4.45. In addition, the MIC in [1] (ATCC 6268, 48 h) came out at 20 µg/mL (≈ 54.9 µM); in [2] (ATCC 90028, 48 h) it was 15 µg/mL (≈ 41.2 µM); in [3] it was 10 µg/mL (≈ 27.4 µM); in [4] (ATCC 20336, 48 h) it was 15 µg/mL (≈ 41.2 µM); in [10] it was 25 µg/mL (≈ 68.6 µM); in experiment [5], 25 µg/mL (≈ 68.6 µM). For the same compound, the MIC in experiment [11] worked out at 20 µg/mL (≈ 54.9 µM); in [12], 15 µg/mL (≈ 41.2 µM); in experiment [13] it was 15 µg/mL (≈ 41.2 µM); in [14], 20 µg/mL (≈ 54.9 µM); in experiment [6] (ATCC 32554, 48 h), 10 µg/mL (≈ 27.4 µM); in experiment [7], 15 µg/mL (≈ 41.2 µM).
On to `O=C(NC(=S)Nc1nc2cc(Br)ccc2s1)c1ccccc1`, for which the pIC50 was 4.19 in experiment [9] and 4.49 in experiment [8]. Besides, the MIC in experiment [1] (ATCC 6268, 48 h) turned out to be 50 µg/mL (≈ 127 µM); in experiment [2] (ATCC 90028, 48 h), 25 µg/mL (≈ 63.7 µM); in [3], 50 µg/mL (≈ 127 µM); in [4] (ATCC 20336, 48 h), 50 µg/mL (≈ 127 µM); in experiment [10] it was 50 µg/mL (≈ 127 µM); in experiment [5], 50 µg/mL (≈ 127 µM). For the same compound, the MIC in experiment [6] (ATCC 32554, 48 h) stood at 25 µg/mL (≈ 63.7 µM); in experiment [7], 50 µg/mL (≈ 127 µM).
